# Test results: ChEMBL document CHEMBL1687728, “Daptomycin versus Friulimicin B: in-depth profiling of Bacillus subtilis cell envelope stress responses” (2009)
# The source made the active and inactive calls. The rule behind the calls is not given here.
# Experiments:
# Bacillus subtilis [1] = assay: Induction of ydaH gene expression in Bacillus subtilis at 1 ug/ml by microarray analysis relative to untreated control; assay type: functional
# In short: (§1)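 B. subtilis cells harvested 10 min after antibiotic addition. Pellets were snap-frozen in liquid nitrogen, then RNA was prepared for microarray hybridization. Fold induction is taken against untreated control cells.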
# Bacillus subtilis [2] = assay: Induction of sigV gene expression in Bacillus subtilis by real-time RT-PCR; assay type: functional
# In short: (§2)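 Transcript levels measured by one-step real-time RT-PCR with SYBR green detection. Fold change is given as mean ± standard deviation of two independent experiments.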
# Bacillus subtilis [3] = assay: Induction of sigX gene expression in Bacillus subtilis by real-time RT-PCR; assay type: functional; in short: as §2
# Bacillus subtilis [4] = assay: Induction of yrhH gene expression in Bacillus subtilis at 1 ug/ml by microarray analysis relative to untreated control; assay type: functional; in short: as §1
# Bacillus subtilis [5] = assay: Induction of radC gene expression in Bacillus subtilis at 1 ug/ml by microarray analysis relative to untreated control; assay type: functional; in short: as §1
# Bacillus subtilis [6] = assay: Induction of sigV-yrhM gene expression in Bacillus subtilis at 1 ug/ml by microarray analysis relative to untreated control; assay type: functional; in short: as §1
# Bacillus subtilis [7] = assay: Induction of sigW gene expression in Bacillus subtilis by real-time RT-PCR; assay type: functional; in short: as §2
# Bacillus subtilis [8] = assay: Induction of ycgRQ gene expression in Bacillus subtilis at 1 ug/ml by microarray analysis relative to untreated control; assay type: functional; in short: as §1
# Bacillus subtilis [9] = assay: Induction of yoxD gene expression in Bacillus subtilis at 1 ug/ml by microarray analysis relative to untreated control; assay type: functional; in short: as §1
# Bacillus subtilis [10] = assay: Induction of ybeF gene expression in Bacillus subtilis at 1 ug/ml by microarray analysis relative to untreated control; assay type: functional; in short: as §1
# Bacillus subtilis [11] = assay: Induction of yjbC-spx gene expression in Bacillus subtilis at 1 ug/ml by microarray analysis relative to untreated control; assay type: functional; in short: as §1
# Bacillus subtilis [12] = assay: Induction of rodA gene expression in Bacillus subtilis at 1 ug/ml by microarray analysis relative to untreated control; assay type: functional; in short: as §1
# Bacillus subtilis [13] = assay: Induction of yppC gene expression in Bacillus subtilis at 1 ug/ml by microarray analysis relative to untreated control; assay type: functional; in short: as §1
# Bacillus subtilis [14] = assay: Induction of mreBH gene expression in Bacillus subtilis at 1 ug/ml by microarray analysis relative to untreated control; assay type: functional; in short: as §1
# Bacillus subtilis [15] = assay: Induction of ywnJ gene expression in Bacillus subtilis at 1 ug/ml by microarray analysis relative to untreated control; assay type: functional; in short: as §1
# Bacillus subtilis [16] = assay: Induction of sigZ gene expression in Bacillus subtilis by real-time RT-PCR; assay type: functional; in short: as §2
# Bacillus subtilis [17] = assay: Induction of yqjL gene expression in Bacillus subtilis at 1 ug/ml by microarray analysis relative to untreated control; assay type: functional; in short: as §1
# Bacillus subtilis [18] = assay: Induction of yjbQ gene expression in Bacillus subtilis at 1 ug/ml by microarray analysis relative to untreated control; assay type: functional; in short: as §1
# Bacillus subtilis [19] = assay: Induction of sigM gene expression in Bacillus subtilis by real-time RT-PCR; assay type: functional; in short: as §2
# Bacillus subtilis [20] = assay: Induction of yrhIJ gene expression in Bacillus subtilis at 1 ug/ml by microarray analysis relative to untreated control; assay type: functional; in short: as §1
# Bacillus subtilis [21] = assay: Induction of bcrC gene expression in Bacillus subtilis at 1 ug/ml by microarray analysis relative to untreated control; assay type: functional; in short: as §1
# Bacillus subtilis [22] = assay: Induction of sigY gene expression in Bacillus subtilis by real-time RT-PCR; assay type: functional; in short: as §2
# Bacillus subtilis [23] = assay: Induction of sms-yacKL gene expression in Bacillus subtilis at 1 ug/ml by microarray analysis relative to untreated control; assay type: functional; in short: as §1
# Bacillus subtilis [24] = assay: Induction of yqiG gene expression in Bacillus subtilis at 1 ug/ml by microarray analysis relative to untreated control; assay type: functional; in short: as §1
# Bacillus subtilis [25] = assay: Induction of ylxW gene expression in Bacillus subtilis at 1 ug/ml by microarray analysis relative to untreated control; assay type: functional; in short: as §1
# Bacillus subtilis [26] = assay: Induction of yebC gene expression in Bacillus subtilis at 1 ug/ml by microarray analysis relative to untreated control; assay type: functional; in short: as §1
# Bacillus subtilis [27] = assay: Induction of gerAAABAC gene expression in Bacillus subtilis at 1 ug/ml by microarray analysis relative to untreated control; assay type: functional; in short: as §1
# Bacillus subtilis [28] = assay: Induction of ypuA gene expression in Bacillus subtilis at 1 ug/ml by microarray analysis relative to untreated control; assay type: functional; in short: as §1
# Bacillus subtilis [29] = assay: Induction of ypuD gene expression in Bacillus subtilis at 1 ug/ml by microarray analysis relative to untreated control; assay type: functional; in short: as §1
# Bacillus subtilis [30] = assay: Induction of ypbG gene expression in Bacillus subtilis at 1 ug/ml by microarray analysis relative to untreated control; assay type: functional; in short: as §1
# Bacillus subtilis [31] = assay: Induction of pbpI gene expression in Bacillus subtilis at 1 ug/ml by microarray analysis relative to untreated control; assay type: functional; in short: as §1
# Bacillus subtilis [32] = assay: Induction of ywaC gene expression in Bacillus subtilis at 1 ug/ml by microarray analysis relative to untreated control; assay type: functional; in short: as §1
# Bacillus subtilis [33] = assay: Induction of liaH gene expression in Bacillus subtilis by real-time RT-PCR; assay type: functional; in short: as §2
# Bacillus subtilis [34] = assay: Induction of yfnI gene expression in Bacillus subtilis at 1 ug/ml by microarray analysis relative to untreated control; assay type: functional; in short: as §1
# Bacillus subtilis [35] = assay: Induction of liaIH gene expression in Bacillus subtilis at 1 ug/ml by microarray analysis relative to untreated control; assay type: functional; in short: as §1
# Bacillus subtilis [36] = assay: Induction of ylaC gene expression in Bacillus subtilis by real-time RT-PCR; assay type: functional; in short: as §2
# Bacillus subtilis [37] = assay: Induction of sigM-yhdLK gene expression in Bacillus subtilis at 1 ug/ml by microarray analysis relative to untreated control; assay type: functional; in short: as §1
# Bacillus subtilis [38] = assay: Induction of ywtF gene expression in Bacillus subtilis at 1 ug/ml by microarray analysis relative to untreated control; assay type: functional; in short: as §1
# Bacillus subtilis [39] = assay: Induction of promoter liaI in Bacillus subtilis at 0.5 to 2 ug/ml; assay type: functional, organism-based
# In short: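 PliaI promoter activity read by β-galactosidase assay in strain BFS2470 (W168 liaI::pMUTIN). Antibiotic concentrations spanned 4 orders of magnitude.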
structure (smiles),measurement,setting,value
CC(C)CCCCCCC/C=C\CC(=O)N[C@@H](CC(N)=O)C(=O)N[C@@H]1C(=O)N2CCCC[C@@H]2C(=O)N[C@@H]([C@H](C)C(=O)O)C(=O)N[C@@H](CC(=O)O)C(=O)NCC(=O)N[C@@H](CC(=O)O)C(=O)NCC(=O)N[C@H]([C@H](C)N)C(=O)N[C@@H](C(C)C)C(=O)N2CCC[C@H]2C(=O)N[C@@H]1C [FRIULIMICIN B],fold change (FC),Bacillus subtilis [1],9.1
same,fold change (FC),Bacillus subtilis [2],7.4
same,fold change (FC),Bacillus subtilis [3],0.8
same,fold change (FC),Bacillus subtilis [4],8.5
same,fold change (FC),Bacillus subtilis [5],6.9
same,fold change (FC),Bacillus subtilis [6],5.1
same,fold change (FC),Bacillus subtilis [7],0.9
same,fold change (FC),Bacillus subtilis [8],5.9
same,fold change (FC),Bacillus subtilis [9],3.7
same,Activity,Bacillus subtilis [10],inactive
same,fold change (FC),Bacillus subtilis [11],7.2
same,fold change (FC),Bacillus subtilis [12],3.8
same,fold change (FC),Bacillus subtilis [13],4.1
same,fold change (FC),Bacillus subtilis [14],3.1
same,fold change (FC),Bacillus subtilis [15],4.1
same,fold change (FC),Bacillus subtilis [16],1.2
same,fold change (FC),Bacillus subtilis [17],8.9
same,fold change (FC),Bacillus subtilis [18],3.4
same,fold change (FC),Bacillus subtilis [19],8.7
same,fold change (FC),Bacillus subtilis [20],5.7
same,fold change (FC),Bacillus subtilis [21],8.2
same,fold change (FC),Bacillus subtilis [22],1.8
same,fold change (FC),Bacillus subtilis [23],7.1
same,fold change (FC),Bacillus subtilis [24],3.4
same,fold change (FC),Bacillus subtilis [25],3.5
same,fold change (FC),Bacillus subtilis [26],4.1
same,Activity,Bacillus subtilis [27],inactive
same,fold change (FC),Bacillus subtilis [28],6.5
same,fold change (FC),Bacillus subtilis [29],6.2
same,fold change (FC),Bacillus subtilis [30],6.4
same,fold change (FC),Bacillus subtilis [31],3.8
same,fold change (FC),Bacillus subtilis [32],8.7
same,fold change (FC),Bacillus subtilis [33],0.9
same,fold change (FC),Bacillus subtilis [34],4.7
same,Activity,Bacillus subtilis [35],inactive
same,fold change (FC),Bacillus subtilis [36],2.9
same,fold change (FC),Bacillus subtilis [37],7.4
same,fold change (FC),Bacillus subtilis [38],3.9
CCCCCCCCCC(=O)N[C@@H](Cc1c[nH]c2ccccc12)C(=O)N[C@H](CC(N)=O)C(=O)N[C@@H](CC(=O)O)C(=O)N[C@@H]1C(=O)NCC(=O)N[C@@H](CCCN)C(=O)N[C@@H](CC(=O)O)C(=O)N[C@H](C)C(=O)N[C@@H](CC(=O)O)C(=O)NCC(=O)N[C@H](CO)C(=O)N[C@@H]([C@H](C)CC(=O)O)C(=O)N[C@@H](CC(=O)c2ccccc2N)C(=O)O[C@@H]1C,fold change (FC),Bacillus subtilis [1],3.3
same,fold change (FC),Bacillus subtilis [2],2.4
same,fold change (FC),Bacillus subtilis [3],0.8
same,fold change (FC),Bacillus subtilis [4],3.1
same,Activity,Bacillus subtilis [5],inactive
same,Activity,Bacillus subtilis [6],inactive
same,fold change (FC),Bacillus subtilis [7],1.4
same,Activity,Bacillus subtilis [8],inactive
same,Activity,Bacillus subtilis [9],inactive
same,fold change (FC),Bacillus subtilis [10],4.6
same,Activity,Bacillus subtilis [11],inactive
same,Activity,Bacillus subtilis [12],inactive
same,Activity,Bacillus subtilis [13],inactive
same,fold change (FC),Bacillus subtilis [14],3.9
same,Activity,Bacillus subtilis [15],inactive
same,fold change (FC),Bacillus subtilis [16],1
same,fold change (FC),Bacillus subtilis [17],3.3
same,Activity,Bacillus subtilis [18],inactive
same,fold change (FC),Bacillus subtilis [19],2.4
same,Activity,Bacillus subtilis [20],inactive
same,fold change (FC),Bacillus subtilis [21],3.3
same,fold change (FC),Bacillus subtilis [22],0.9
same,Activity,Bacillus subtilis [23],inactive
same,Activity,Bacillus subtilis [24],inactive
same,Activity,Bacillus subtilis [25],inactive
same,Activity,Bacillus subtilis [26],inactive
same,fold change (FC),Bacillus subtilis [27],15
same,Activity,Bacillus subtilis [28],inactive
same,Activity,Bacillus subtilis [29],inactive
same,Activity,Bacillus subtilis [30],inactive
same,Activity,Bacillus subtilis [31],inactive
same,fold change (FC),Bacillus subtilis [32],4.5
same,fold change (FC),Bacillus subtilis [33],1170
same,Activity,Bacillus subtilis [34],inactive
same,fold change (FC),Bacillus subtilis [35],429
same,fold change (FC),Bacillus subtilis [36],1
same,Activity,Bacillus subtilis [37],inactive
same,Activity,Bacillus subtilis [39],Active
same,Activity,Bacillus subtilis [38],inactive
